Measurements reported in ChEMBL document CHEMBL1817636, “Use of structure-based design to discover a potent, selective, in vivo active phosphodiesterase 10A inhibitor lead series for the treatment of schizophrenia” (J Med Chem, 2011).
Active and inactive are the calls of the source. The rule behind the calls is not given here.

Assays:
[1] = biological target: T1, cGMP-inhibited 3',5'-cyclic phosphodiesterase 3A (Homo sapiens, UniProt Q14432); experiment: Inhibition of PDE3A at 1 uM
[2] = biological target: T2, cAMP and cAMP-inhibited cGMP 3',5'-cyclic phosphodiesterase 10A (Rattus norvegicus, UniProt Q9QYJ6); experiment: Inhibition of recombinant rat PDE10A expressed in Sf9 cells using [3H]cAMP after 30 mins by scintillation proximity assay
T2 sequence (Q9QYJ6 whole entry): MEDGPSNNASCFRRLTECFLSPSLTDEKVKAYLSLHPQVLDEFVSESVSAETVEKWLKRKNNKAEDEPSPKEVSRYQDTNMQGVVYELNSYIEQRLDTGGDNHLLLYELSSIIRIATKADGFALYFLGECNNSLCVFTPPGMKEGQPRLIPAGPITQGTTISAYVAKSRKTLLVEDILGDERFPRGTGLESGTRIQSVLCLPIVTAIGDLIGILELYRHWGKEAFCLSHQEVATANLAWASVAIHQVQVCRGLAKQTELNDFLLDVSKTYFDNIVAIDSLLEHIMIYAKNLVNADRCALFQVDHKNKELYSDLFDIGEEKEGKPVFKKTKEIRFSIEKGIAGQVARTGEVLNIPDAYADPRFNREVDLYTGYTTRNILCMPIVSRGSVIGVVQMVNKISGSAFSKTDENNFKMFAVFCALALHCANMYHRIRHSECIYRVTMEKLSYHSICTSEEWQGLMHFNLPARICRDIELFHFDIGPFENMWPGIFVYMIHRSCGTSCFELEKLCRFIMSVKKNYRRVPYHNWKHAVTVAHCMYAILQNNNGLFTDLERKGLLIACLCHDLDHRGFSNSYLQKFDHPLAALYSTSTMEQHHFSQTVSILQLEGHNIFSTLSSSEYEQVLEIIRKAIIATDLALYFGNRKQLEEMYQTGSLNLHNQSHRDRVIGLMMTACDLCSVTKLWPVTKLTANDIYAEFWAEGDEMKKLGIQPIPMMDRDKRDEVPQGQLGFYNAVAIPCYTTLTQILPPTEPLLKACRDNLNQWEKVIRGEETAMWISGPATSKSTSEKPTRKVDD
In short: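 Full-length rat PDE10A clone expressed in Sf9 cells; enzyme extracted in Tris/benzamidine/EDTA/sucrose/PMSF lysis buffer, pH 7.5. 30 min at room temperature, stopped with SPA beads, counted after 10–12 h.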

[3] = biological target: T1, cGMP-inhibited 3',5'-cyclic phosphodiesterase 3A; experiment: Inhibition of PDE3A
[4] = tested on: human MDR; experiment: Efflux ratio of permeability from basolateral to apical side over apical to basolateral side in dog MDCK cells expressing human MDR; type: ADME, cell-based, Canis lupus familiaris; settings: MDCK-MDR1
[5] = Intrinsic clearance in human liver microsomes; type: ADME, Microsome
[6] = Selectivity ratio IC50 for PDE1A to IC50 for rat PDE10A
[7] = Selectivity ratio of IC50 for PDE3A to IC50 for rat PDE10A
[8] = Selectivity ratio IC50 for PDE2A to IC50 for rat PDE10A
[9] = Selectivity ratio IC50 for PDE9A to IC50 for rat PDE10A
[10] = Selectivity ratio IC50 for PDE5A to IC50 for rat PDE10A
[11] = Selectivity ratio IC50 for PDE11A to IC50 for rat PDE10A
[12] = Selectivity ratio IC50 for PDE4D to IC50 for rat PDE10A
[13] = Selectivity ratio IC50 for PDE6A to IC50 for rat PDE10A
[14] = Selectivity ratio IC50 for PDE8A to IC50 for rat PDE10A
[15] = Selectivity ratio IC50 for PDE7A to IC50 for rat PDE10A
[16] = tested on: human MDR; experiment: Apparent permeability across apical to basolateral side in dog MDCK cells expressing human MDR; type: ADME, cell-based, Canis lupus familiaris; settings: MDCK-MDR1
[17] = tested on: Mus musculus; experiment: Antipsychotic activity in CD1 mouse assessed as increase in brain cGMP levels at 32 mg/kg, sc measured after 60 mins post dosing relative to control; type: functional; settings: route subcutaneous
[18] = tested on: Mus musculus; experiment: Antipsychotic activity in CD1 mouse assessed as increase in brain cGMP levels at 5.6 mg/kg, sc measured after 60 mins post dosing relative to control; type: functional; settings: route subcutaneous
[19] = tested on: Mus musculus; experiment: Antipsychotic activity in sc dosed PDE10A-knock out DBA1LAC/J mouse assessed as inhibition of conditioned avoidance response administered 30 mins prior testing; type: functional
[20] = tested on: Mus musculus; experiment: Antipsychotic activity in sc dosed PDE10A-positive DBA1LAC/J mouse assessed as inhibition of conditioned avoidance response administered 30 mins prior testing; type: functional
[21] = tested on: Mus musculus; experiment: Antipsychotic activity in CD1 mouse assessed as increase in brain cGMP levels at 32 mg/kg, sc measured after 15 mins post dosing relative to control; type: functional; settings: route subcutaneous
[22] = tested on: Mus musculus; experiment: Antipsychotic activity in CD1 mouse assessed as increase in brain cGMP levels at 32 mg/kg, sc measured after 30 mins post dosing relative to control; type: functional; settings: route subcutaneous
[23] = tested on: Mus musculus; experiment: Antipsychotic activity in CD1 mouse assessed as increase in striatal cGMP levels at 5.6 mg/kg, sc measured after 60 mins; type: functional, organism-based; set-up: dose 5.6 mg/kg
[24] = Intrinsic clearance in rat liver microsomes; type: ADME, Microsome

T1 sequence (Q14432 whole entry): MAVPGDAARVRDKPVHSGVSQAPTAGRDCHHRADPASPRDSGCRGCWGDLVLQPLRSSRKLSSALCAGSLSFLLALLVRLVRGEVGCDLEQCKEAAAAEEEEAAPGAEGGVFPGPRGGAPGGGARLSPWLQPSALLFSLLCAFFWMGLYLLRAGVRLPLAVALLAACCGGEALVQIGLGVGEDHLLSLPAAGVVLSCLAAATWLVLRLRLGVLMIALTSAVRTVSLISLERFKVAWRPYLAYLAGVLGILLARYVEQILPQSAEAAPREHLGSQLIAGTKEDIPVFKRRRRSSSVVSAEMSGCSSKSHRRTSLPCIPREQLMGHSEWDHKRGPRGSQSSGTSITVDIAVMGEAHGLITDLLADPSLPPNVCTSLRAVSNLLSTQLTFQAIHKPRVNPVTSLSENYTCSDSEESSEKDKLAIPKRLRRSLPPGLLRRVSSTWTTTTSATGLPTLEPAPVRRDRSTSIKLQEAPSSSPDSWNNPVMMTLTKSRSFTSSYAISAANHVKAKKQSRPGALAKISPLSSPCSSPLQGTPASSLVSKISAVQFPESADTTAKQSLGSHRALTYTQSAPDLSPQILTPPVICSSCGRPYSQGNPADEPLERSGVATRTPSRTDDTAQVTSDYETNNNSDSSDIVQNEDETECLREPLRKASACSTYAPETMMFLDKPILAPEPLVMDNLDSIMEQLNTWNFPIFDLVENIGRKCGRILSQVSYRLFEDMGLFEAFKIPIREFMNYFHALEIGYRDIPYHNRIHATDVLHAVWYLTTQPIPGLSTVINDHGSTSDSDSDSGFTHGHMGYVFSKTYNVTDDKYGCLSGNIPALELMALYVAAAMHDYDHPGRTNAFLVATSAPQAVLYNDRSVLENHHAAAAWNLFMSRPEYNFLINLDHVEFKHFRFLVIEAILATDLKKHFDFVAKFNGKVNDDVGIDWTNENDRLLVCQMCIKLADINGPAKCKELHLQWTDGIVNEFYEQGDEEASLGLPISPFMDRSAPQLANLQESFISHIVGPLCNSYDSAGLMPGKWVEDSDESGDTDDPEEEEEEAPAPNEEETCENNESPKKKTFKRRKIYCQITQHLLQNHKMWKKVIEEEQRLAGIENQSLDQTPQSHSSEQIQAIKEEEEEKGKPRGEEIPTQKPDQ

Structure (SMILES): COc1cc2ncnc(N3CCCC(c4ccccc4)C3)c2cc1OCCc1ccccn1 (stereo not drawn)
- inhibition [1]: 32%

Structure (SMILES): c1ccc2nc(CCOc3ccc4ccncc4c3)ccc2c1
- IC50 [2]: 0.809 µM

Structure (SMILES): COc1cc2ncnc(N3CCCC(c4ccccc4)C3)c2cc1OCc1ccccn1 (stereo not drawn)
- IC50 [2]: > 3.2 µM

Structure (SMILES): COc1cc2ncnc(N3CCCC(c4ccccc4)C3)c2cc1OC (stereo not drawn) [listing 1 of 2 here]
- IC50 [3]: 0.0085 µM
- efflux ratio [4]: 0.7
- CLint scaled [5]: 0.78 L/h/kg

Structure (SMILES): COc1cc2ncnc(N3CCCC(c4ccccc4)C3)c2cc1OCc1ccncc1 (stereo not drawn)
- IC50 [2]: > 3.2 µM

Structure (SMILES): COc1cc2ncnc(N3CCCC(c4ccccc4)C3)c2cc1OCCc1ccc2ccccc2n1 (stereo not drawn)
- Ratio IC50 [6]: > 100
- Ratio IC50 [7]: > 100
- Ratio IC50 [8]: > 100
- Ratio IC50 [9]: > 100
- Ratio IC50 [10]: > 100
- Ratio IC50 [11]: > 100
- Ratio IC50 [12]: > 100
- efflux ratio [4]: > 10
- CLint scaled [5]: > 1.14 L/h/kg
- Ratio IC50 [13]: > 100
- Ratio IC50 [14]: > 100
- Ratio IC50 [15]: > 100

Structure (SMILES): COc1cc2ncnc(N3CCCC(c4ccccc4)C3)c2cc1OCc1ccc2ccccc2n1 (stereo not drawn)
- IC50 [2]: > 3.2 µM

Structure (SMILES): COc1cc2ncnc(N3CCCC(c4ccccc4)C3)c2cc1OCCc1ccncc1 (stereo not drawn)
- IC50 [2]: > 3.2 µM

Structure (SMILES): COc1cc2ncnc(N3CCCC(c4ccccc4)C3)c2cc1OCCCc1nc2ccccc2n1C (stereo not drawn)
- IC50 [2]: 0.01 µM
- inhibition [1]: 11%

Structure (SMILES): COc1cc2ncnc(N3CCCC(c4ccccc4)C3)c2cc1OCCc1ccccn1 (racemic)
- Ratio IC50 [7]: > 5

Structure (SMILES): COc1cc2ncnc(N3CCCC(c4ccccc4)C3)c2cc1OC (stereo not drawn) [listing 2 of 2 here]
- Ratio IC50 [7]: < 0.1

Structure (SMILES): COc1cc2ncnc(N3CCCC(c4ccccc4)C3)c2cc1OCCc1cccnc1 (stereo not drawn)
- IC50 [2]: 2.34 µM

Structure (SMILES): COc1cc2ncnc(N(C)C)c2cc1OCCc1ccc2ccccc2n1
- Papp A→B [16]: 190 nm/s
- Activity [17]: 268%
- IC50 [2]: 0.014 µM
- CLint scaled [5]: 10.7 L/h/kg
- Activity [18]: 34%

Structure (SMILES): COc1cc2ncnc(-c3cccnc3)c2cc1OCCc1ccc2ccccc2n1
- Papp A→B [16]: 4 nm/s
- ED50 [19]: > 5.8 mg/kg
- ED50 [20]: 3.18 mg/kg
- IC50 [2]: 0.005 µM
- CLint scaled [5]: < 0.48 L/h/kg
- Activity [18]: 79%

Structure (SMILES): COc1cc2ncnc(N3CCCC(c4ccccc4)C3)c2cc1OC (racemic)
- IC50 [2]: 0.146 µM

Structure (SMILES): COc1cc2ncn(C)c(=O)c2cc1OCCc1ccc2ccccc2n1
- Activity [21]: 129%
- Papp A→B [16]: 180 nm/s
- IC50 [2]: 0.012 µM
- CLint scaled [5]: 5.58 L/h/kg
- Activity [22]: 79%

Structure (SMILES): COc1cc2ncnc(N3CCCC(c4ccccc4)C3)c2cc1OCCc1ccccc1 (stereo not drawn)
- IC50 [2]: 1.66 µM

Structure (SMILES): COc1cc2ncnc(N3CCCC(c4ccccc4)C3)c2cc1OCc1cccnc1 (stereo not drawn)
- IC50 [2]: > 3.2 µM

Structure (SMILES): COc1cc2cncnc2cc1OCCc1ccc2ccccc2n1
- Activity [23]: inactive
- Papp A→B [16]: 30 nm/s
- inhibition [1]: 51%
- CLint scaled [24]: 11 L/h/kg
- CLint scaled [5]: < 0.42 L/h/kg

Structure (SMILES): CCCOc1cc2c(N3CCCC(c4ccccc4)C3)ncnc2cc1OC (stereo not drawn)
- IC50 [3]: 0.098 µM
- Ratio IC50 [7]: < 0.1
- IC50 [2]: 1.04 µM
